From ChEMBL document CHEMBL1123430, “Potential tumor- or organ-imaging agents. 26. Polyiodinated 2-substituted triacylglycerols as hepatographic agents” (J Med Chem, 1986)

Legend:
Rattus norvegicus [1] = test: Distribution of radioactivity of radiolabeled compound in heart of female rats 30 minutes after intravenous administration; assay type: ADME, organism-based; conditions: in vivo, 0.5 h
Rattus norvegicus [2] = test: Polyacrylamide Gel Electrophoresis (PAGE) analysis of rat plasma after intravenous administration of radiolabeled compound concentration of stacking gel; assay type: functional, organism-based
In short: (§1)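 ¹²⁵I-labeled compound, radioiodinated by exchange in a pivalic acid melt, solubilized in normal saline with Tween 20 and given iv to adult female Sprague–Dawley rats (200–250 g), 5–30 μCi/animal, 3–4 rats per time point. Plasma was run on polyacrylamide gels. Gels were sectioned and gamma counted. Radioactivity per band (stacking gel, LDL, HDL, albumin, below albumin) is given as % of total applied; mean ± SEM, n = 3-5.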

Rattus norvegicus [3] = test: Polyacrylamide Gel Electrophoresis (PAGE) analysis of rat plasma after intravenous administration of radiolabeled compound at concentration of low-density lipoprotein; assay type: functional, organism-based; in short: as §1
Rattus norvegicus [4] = test: Distribution of radioactivity of radiolabeled compound in blood of female rats 5 minutes after intravenous administration; assay type: ADME, organism-based; conditions: in vivo
Rattus norvegicus [5] = test: Polyacrylamide Gel Electrophoresis (PAGE) analysis of rat plasma 5 minutes after intravenous administration of radiolabeled compound in albumin; assay type: functional, organism-based; in short: as §1
Rattus norvegicus [6] = test: Distribution of radioactivity of radiolabeled compound in lung of female rats 5 minutes after intravenous administration; assay type: ADME, organism-based; conditions: in vivo
Rattus norvegicus [7] = test: Polyacrylamide Gel Electrophoresis (PAGE) analysis of rat plasma 30 min after intravenous administration of radiolabeled compound ( below albumin ); assay type: functional, organism-based
In short: (§2)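 Gels were sectioned and counted in a γ counter. Radioactivity in each band (stacking gel, LDL, HDL, albumin, below albumin) is expressed as a percentage of the total radioactivity applied to the gel, ± SEM, n = 3-5.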

Rattus norvegicus [8] = test: Distribution of radioactivity of radiolabeled compound in kidney of female rats 5 minutes after intravenous administration; assay type: ADME, organism-based; conditions: in vivo
Rattus norvegicus [9] = test: Distribution of radioactivity of radiolabeled compound in lung of female rats 30 minutes after intravenous administration; assay type: ADME, organism-based; conditions: in vivo, 0.5 h
Rattus norvegicus [10] = test: Distribution of radioactivity of radiolabeled compound in liver of female rats 5 minutes after intravenous administration; assay type: ADME, organism-based; conditions: in vivo
Rattus norvegicus [11] = test: Polyacrylamide Gel Electrophoresis (PAGE) analysis of rat plasma 5 minutes after intravenous administration of radiolabeled compound in stacking gel; assay type: functional, organism-based; in short: as §1
Rattus norvegicus [12] = test: Polyacrylamide Gel Electrophoresis (PAGE) analysis of rat plasma 5 minutes after intravenous administration of radiolabeled compound in high density lipoprotein; assay type: functional, organism-based; in short: as §1
Rattus norvegicus [13] = test: Distribution of radioactivity of radiolabeled compound in heart of female rats 5 minutes after intravenous administration; assay type: ADME, organism-based; conditions: in vivo
Rattus norvegicus [14] = test: Distribution of radioactivity of radiolabeled compound in kidney of female rats 30 minutes after intravenous administration; assay type: ADME, organism-based; conditions: in vivo, 0.5 h
Rattus norvegicus [15] = test: Distribution of radioactivity of radiolabeled compound in blood of female rats 30 minutes after intravenous administration; assay type: ADME, organism-based; conditions: in vivo, 0.5 h
Rattus norvegicus [16] = test: Polyacrylamide Gel Electrophoresis (PAGE) analysis of rat plasma after intravenous administration of radiolabeled compound in high density lipoprotein; assay type: functional, organism-based; in short: as §1
Rattus norvegicus [17] = test: Polyacrylamide Gel Electrophoresis (PAGE) analysis of rat plasma 30 min after intravenous administration of radiolabeled compound in albumin; assay type: functional, organism-based; in short: as §2
Rattus norvegicus [18] = test: Distribution of radioactivity of radiolabeled compound in liver of female rats 30 minutes after intravenous administration; assay type: ADME, organism-based; conditions: in vivo, 0.5 h
Rattus norvegicus [19] = test: Polyacrylamide Gel Electrophoresis (PAGE) analysis of rat plasma 5 minutes after intravenous administration of radiolabeled compound in low-density lipoprotein; assay type: functional, organism-based; in short: as §1
Rattus norvegicus [20] = test: Polyacrylamide Gel Electrophoresis (PAGE) analysis of rat plasma 5 min after intravenous administration of radiolabeled compound in albumin; assay type: functional, organism-based; in short: as §2
Rattus norvegicus [21] = test: Percentage parent compound in rat plasma 5 minutes after iv administration of the radiolabeled compound by thin-layer chromatography; assay type: functional
In short: (§3)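 Liver and plasma were taken at 5 or 30 min. Plasma was extracted by a modified Folch procedure, and liver was homogenized and extracted. Extracts were run on TLC in hexane/ethyl acetate (5:2) for esters or THF/hexane (1:1) for acids, with unlabeled compound as reference. Plates were cut into 1-cm strips and counted. Values are percent ± SEM, n = 3-5.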

Rattus norvegicus [22] = test: Percentage parent compound in rat liver 5 minutes after iv administration of the radiolabeled compound by thin-layer chromatography; assay type: functional; in short: as §3
Rattus norvegicus [23] = test: Percentage parent compound in rat plasma 30 minutes after iv administration of the radiolabeled compound by thin-layer chromatography; assay type: functional; in short: as §3
Rattus norvegicus [24] = test: Percentage parent compound in rat liver 30 minutes after iv administration of the radiolabeled compound by thin-layer chromatography; assay type: functional; in short: as §3
Rattus norvegicus [25] = test: Percentage […]/CH3OH extract of the radiolabeled compound in rat plasma 30 minutes after iv administration; assay type: functional; in short: as §3
Rattus norvegicus [26] = test: Polyacrylamide Gel Electrophoresis (PAGE) analysis of rat plasma 30 minutes after intravenous administration of radiolabeled compound concentration in stacking gel; assay type: functional, organism-based; in short: as §2
Rattus norvegicus [27] = test: Percentage […]/CH3OH extract of the radiolabeled compound in rat plasma 5 minutes after iv administration; assay type: functional; in short: as §3
Rattus norvegicus [28] = test: Polyacrylamide Gel Electrophoresis (PAGE) analysis of rat plasma 30 minutes after intravenous administration of radiolabeled compound in high density lipoprotein; assay type: functional, organism-based; in short: as §2
Rattus norvegicus [29] = test: Polyacrylamide Gel Electrophoresis (PAGE) analysis of rat plasma 30 minutes after intravenous administration of radiolabeled compound (below albumin); assay type: functional, organism-based; in short: as §2
Rattus norvegicus [30] = test: Polyacrylamide Gel Electrophoresis (PAGE) analysis of rat plasma 5 minutes after intravenous administration of radiolabeled compound (below albumin ); assay type: functional, organism-based; in short: as §1
Rattus norvegicus [31] = test: Percentage […]/CH3OH extract of the radiolabeled compound in rat liver 30 minutes after iv administration; assay type: functional; in short: as §3
Rattus norvegicus [32] = test: Polyacrylamide Gel Electrophoresis (PAGE) analysis of rat plasma 30 minutes after intravenous administration of radiolabeled compound in low-density lipoprotein; assay type: functional, organism-based; in short: as §2
Rattus norvegicus [33] = test: Percentage […]/CH3OH extract of the radiolabeled compound in rat liver 5 minutes after iv administration; assay type: functional; in short: as §3
Rattus norvegicus [34] = test: Polyacrylamide Gel Electrophoresis (PAGE) analysis of rat plasma 30 minutes after intravenous administration of radiolabeled in stacking gel; assay type: functional, organism-based; in short: as §2
Rattus norvegicus [35] = test: Polyacrylamide Gel Electrophoresis (PAGE) analysis of rat plasma 5 minutes after intravenous administration of radiolabeled compound at in high density lipoprotein; assay type: functional, organism-based; in short: as §1
Rattus norvegicus [36] = test: Polyacrylamide Gel Electrophoresis (PAGE) analysis of rat plasma 5 min after intravenous administration of radiolabeled compound concentration of albumin; assay type: functional, organism-based; in short: as §2
Rattus norvegicus [37] = test: Polyacrylamide Gel Electrophoresis (PAGE) analysis of rat plasma 30 min after intravenous administration of radiolabeled compound at in high density; assay type: functional, organism-based; in short: as §2
Rattus norvegicus [38] = test: Polyacrylamide Gel Electrophoresis (PAGE) analysis of rat plasma 30 min after intravenous administration of radiolabeled compound in low density lipoprotein; assay type: functional, organism-based; in short: as §2
Rattus norvegicus [39] = test: Polyacrylamide Gel Electrophoresis (PAGE) analysis of rat plasma 30 min after intravenous administration of radiolabeled compound ( below albumin); assay type: functional, organism-based; in short: as §2

Dose (Rattus norvegicus [1]) [%]	Dose (Rattus norvegicus [4]) [%]	Dose (Rattus norvegicus [6]) [%]	Dose (Rattus norvegicus [8]) [%]	Dose (Rattus norvegicus [9]) [%]	Dose (Rattus norvegicus [10]) [%]	Dose (Rattus norvegicus [13]) [%]	Dose (Rattus norvegicus [14]) [%]	Dose (Rattus norvegicus [15]) [%]	Dose (Rattus norvegicus [18]) [%]	SMILES	Concentration (Rattus norvegicus [11]) [%]	Concentration (Rattus norvegicus [12])	Concentration (Rattus norvegicus [17])	Concentration (Rattus norvegicus [19]) [%]	Concentration (Rattus norvegicus [20])	Concentration (Rattus norvegicus [30])	also measured
0.46	2.19	0.81	0.71	0.61	1.64	0.74	0.52	1.21	1.46	CCC(Cc1c(I)cc(I)c(N)c1I)C(=O)O (stereo not drawn) [IOPANOIC ACID]	0.6	19.8	78.4	0.5	77.5	–	Concentration (Rattus norvegicus [2]): 3.9; Concentration (Rattus norvegicus [3]): 2.2; Concentration (Rattus norvegicus [5]): 77.5; Concentration (Rattus norvegicus [7]): 6.7%; Concentration (Rattus norvegicus [16]): 8.7%
0.68	6.23	1.41	0.93	1.34	2.96	0.63	0.87	6.5	4	CCCCCCCCCCCCCCCC(=O)OCC(COC(=O)CCCCCCCCCCCCCCC)OC(=O)Cc1c(I)cc(I)c(N)c1I	9	50.5	1.9	34	3.3	3.2	Activity (Rattus norvegicus [21]): 97.7%; Activity (Rattus norvegicus [22]): 91.7%; Activity (Rattus norvegicus [23]): 91.9%; Activity (Rattus norvegicus [24]): 89%; Activity (Rattus norvegicus [25]): 81.5%; Concentration (Rattus norvegicus [26]): 3%; Activity (Rattus norvegicus [27]): 89.4%; Concentration (Rattus norvegicus [28]): 53.4%; Concentration (Rattus norvegicus [29]): 0.5; Activity (Rattus norvegicus [31]): 83.1%; Concentration (Rattus norvegicus [32]): 41.2%; Activity (Rattus norvegicus [33]): 91.2%
4.14	2.52	1.02	2.44	0.45	1.08	4	1.54	1.15	0.77	Nc1c(I)cc(I)c(CCC(=O)O)c1I	4.6	–	51.5	2.4	–	4.1	Concentration (Rattus norvegicus [34]): 11; Concentration (Rattus norvegicus [35]): 5.3%; Concentration (Rattus norvegicus [36]): 83.6; Concentration (Rattus norvegicus [37]): 13.3%; Concentration (Rattus norvegicus [38]): 6.9; Concentration (Rattus norvegicus [39]): 10.8
